Measured values pooled from the literature.
Compare with care: the assays were run in different laboratories.
Sample: Caco-2

SMILES | conditions | endpoint | value
CC(=O)c1c(C)c2cnc(Nc3ccc(C4CCN(CCS(C)(=O)=O)CC4)cn3)nc2n(C2CCCC2)c1=O | 10 µM | Papp A→B | 15.4 ×10⁻⁶ cm/s
O=c1c2cc(Cl)c(CO)cc2[nH]c(=S)n1Cc1cncnc1 | 10 µM, 90 min, pH 7.4 | Papp B→A | 27 ×10⁻⁶ cm/s
C[C@H]1O[C@@H](O[C@H]2[C@@H](O)C[C@H](O[C@H]3[C@@H](O)C[C@H](O[C@H]4CC[C@@]5(C)[C@H](CC[C@@H]6[C@@H]5C[C@@H](O)[C@]5(C)[C@@H](C7=CC(=O)OC7)CC[C@]65O)C4)O[C@@H]3C)O[C@@H]2C)C[C@H](O)[C@@H]1O | pH 7.4 | Papp A→B | 1.4 ×10⁻⁶ cm/s
C/C=C1/CN2CC[C@@]34c5cc(O)ccc5N(C)[C@]35OC[C@@]4(C(=O)OC)[C@H]1C[C@H]25 | 10 µM, 2 h, pH 7.4 | Papp A→B | 28.2 ×10⁻⁶ cm/s
CC(c1cncnc1)n1c(=S)[nH]c2ccc(Cl)cc2c1=O (centres unmarked) | 10 µM, 90 min, pH 7.4 | Papp A→B | 45.7 ×10⁻⁶ cm/s
CC(C)NCC(O)COc1cccc2ccccc12 (centres unmarked) | pH 7.4 | Papp B→A | 4.2 ×10⁻⁶ cm/s
O=C1CCC(N2Cc3c(ccc4c3OCC43CCN(Cc4ccccc4)CC3)C2=O)C(=O)N1 (centres unmarked) | 10 µM, 2 h | Papp | 19 ×10⁻⁶ cm/s
CC(C)NCC(O)COc1cccc2ccccc12 (centres unmarked) | 10 µM, 2 h, pH 7.4 | Papp B→A | 19.5 ×10⁻⁶ cm/s
